Source: PubChem (several laboratories)
The list is not random: actives were taken first. Their share in the collection is about 1.9%.
Runt-SMMHC FRET – inhibitors of human RUNX1 Runt domain binding to CBFb-SMMHC. Q01196+Q13951. Cerulean-Runt/Venus-CBFb-SMMHC FRET ratio 530/480, 1 h. inhibition, % at 20 µM. 220,000 compounds, 0.74% hits. AID 1434;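 active = mean inhibition across duplicate retests at 20 µM reaching about 50%, limit read from the data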;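 note: inhibitors lower the FRET ratio by blocking Runt binding to CBFb-SMMHC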
TbHK1 inh – blocks Trypanosoma brucei hexokinase 1 activity | 220,000 compounds, 0.11% hits | recombinant TbHK1, G6PDH-coupled NADH A340 | inhibition, % at 10 µM;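 active = inhibition of 50% or more in the single-dose primary screen; inactive = inhibition below 50%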
RanGTP-Imp inh – inhibitors of RanGTP-importin-beta interaction, primary screen, biochemical, FRET, CFP-Ran, YFP-importin-beta, homogeneous; cell-free CFP-Ran/YFP-importin-beta FRET ratio; inhibition, % (no concentration beside the values); 300,000 compounds, 1.1% hits;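 active = more than half of the replicate wells show a fall in the fluorescence ratio signal beyond about 16%, limit read from the data, passing the limit was not always enough; inconclusive = exactly half of the replicate wells pass the set limit; inactive = fewer than half of replicates pass the limit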
Runt-CBFb FRET – blocks binding of human RUNX1 Runt domain to CBFb. Q01196+Q13951. 220,000 compounds, 0.46% hits. AID 1496. Cerulean-Runt/Venus-CBFb FRET ratio 530/480, 1 h. inhibition, % at 20 µM;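 active = inhibition over about 50% at 20 µM in the single-dose screen, limit read from the data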
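System: Cerulean-labeled Runt domain protein | Quantity: 100 nM of each labeled protein | Schedule: 1 h compound exposure, room temperature | Detection: Fluorescence energy transfer, 422 nm excitation, 530/480 nm emission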
Hck Nef HTS – blocks Nef-activated human Hck kinase; inhibition, % at 20 µM; Recombinant Hck-YEEI plus Nef, Z-Lyte FRET kinase assay; P08631; 220,000 compounds, 0.68% hits;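 active = Hck-Nef kinase inhibition above about 50%, limit read from the data; inactive = inhibition below that limit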
Target sequence (P08631 whole entry, looked up): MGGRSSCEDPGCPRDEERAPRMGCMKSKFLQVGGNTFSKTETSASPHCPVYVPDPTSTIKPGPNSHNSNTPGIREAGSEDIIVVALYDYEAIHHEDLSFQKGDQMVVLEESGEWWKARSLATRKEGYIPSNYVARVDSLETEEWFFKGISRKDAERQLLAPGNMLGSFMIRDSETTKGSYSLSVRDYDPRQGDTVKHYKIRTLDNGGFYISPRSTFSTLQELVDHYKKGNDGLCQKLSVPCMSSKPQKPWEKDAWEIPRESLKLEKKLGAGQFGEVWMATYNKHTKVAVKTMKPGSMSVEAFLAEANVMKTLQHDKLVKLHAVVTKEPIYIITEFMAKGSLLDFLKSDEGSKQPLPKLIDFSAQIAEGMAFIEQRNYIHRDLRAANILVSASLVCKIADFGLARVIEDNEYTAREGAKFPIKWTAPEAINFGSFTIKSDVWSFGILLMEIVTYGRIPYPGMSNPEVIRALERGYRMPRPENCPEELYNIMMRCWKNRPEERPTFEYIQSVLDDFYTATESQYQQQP
Hits are given with their value; – = inactive; ? = inconclusive; · = no result shown.

SMILES	Runt-SMMHC FRET	TbHK1 inh	RanGTP-Imp inh	Runt-CBFb FRET	Hck Nef HTS
CC1(C)CC(=O)c2cnc3c(C#N)cnn3c2C1	–	–	114.9	–	–
Cc1cccc(NC(=O)N2CCN(Cc3ccc4c(c3)OCO4)CC2)c1C	–	–	·	–	–
COc1ccc(CCNC(=O)c2cc3c(=O)n4ccccc4nc3n(CCCN3CCOCC3)c2=N)cc1OC	·	·	16	·	·
CCN1CCN(Cc2c(O)ccc3c2O/C(=C\C=C\c2ccccc2)C3=O)CC1	–	–	–	–	–
COC(=O)c1nc2nc(-c3cccs3)cc(C(F)(F)F)n2n1	–	–	–	–	–
COc1cc2[nH]c(Cl)c([N+](=O)[O-])c2cc1OC	–	–	19	–	–
COCCn1c(N)c(C(=O)Nc2sc3c(c2C(=O)OC)CCCC3)c2nc3ccccc3nc21	–	–	–	87	–
N#CCCNc1c(Cl)cc(Cl)cc1C(=O)O	–	–	–	–	–
COc1cc2ccccc2cc1C(=O)Nc1cccnc1	–	–	–	–	–
Cc1cc(OCC(=O)Nc2ccc3oc(=O)ccc3c2)ccc1Cl	·	·	–	·	·
CCN1CCN(C(=O)c2cc3c(=O)n4ccccc4nc3s2)CC1	·	·	–	·	·
COc1ccc(-n2c(SCC(=O)Nc3sc4c(c3C#N)CCCC4)nnc2-c2ccccc2OC)cc1	–	–	–	–	–
CC(C)Cn1c(-c2cccs2)nc2nc3ccccc3nc21	104	–	–	–	–
COc1ccccc1/C=N/NC(=O)CC(=O)NCCc1ccccc1	·	·	–	·	·
O=C1NN(c2ccc(Br)cc2)C(=O)/C1=C\c1ccc(O)cc1O	·	·	142	·	·
CCOC(=O)c1cc2c(=O)n3cccc(C)c3nc2n(Cc2ccco2)c1=NC(=O)c1cccnc1	63	–	·	102	–
Cc1cc([N+](=O)[O-])nn1CC(=O)NCc1nc2ccccc2[nH]1	–	–	174	–	–
Cc1ccc(-n2c(=O)c3cc4c(=O)n(-c5ccc(C)c(C)c5)c(=O)c4c(C(=O)c4ccc(C(=O)O)cc4)c3c2=O)cc1C	–	–	–	–	92.4
Cc1ccc(-c2oc3ccccc3c(=O)c2OCC(=O)O)cc1	–	–	–	–	–
COCCCn1c(=NC(=O)c2ccc3c(c2)OCO3)c(C#N)cc2c(=O)n3cccc(C)c3nc21	154.9	·	·	126.9	·
CCc1ccc2c(CN3CCN(Cc4ccccc4)CC3)cc(=O)oc2c1	·	·	–	·	·
CCC(C)NC(=O)c1c(N)n(/N=C/c2ccccn2)c2nc3ccccc3nc12 (centres undefined)	–	–	?	–	–
O=C(NCc1nnc2c(C(F)(F)F)cc(Cl)cn12)C1CCCC1	·	·	–	·	·
Cc1nc2c(C)cccn2c(=O)c1NC(=O)c1ccc2c(c1)OCO2	·	·	–	·	·
CSc1nnc(-c2cc(Br)ccc2N=Cc2c(C)[nH]n(-c3ccccc3)c2=O)c(=O)[nH]1	–	–	–	–	–
SMILES	Runt-SMMHC FRET	TbHK1 inh	RanGTP-Imp inh	Runt-CBFb FRET	Hck Nef HTS
COc1ccccc1C(=O)NC(=O)COC(=O)CN1C(=O)NC(C)(C)C1=O	·	·	–	·	·
CCOc1ccc2nc(NCCNC(=O)CC)c(C#N)cc2c1	95.1	–	–	–	–
CC(C)(C)OC(=O)CN1C(=O)S/C(=C\c2ccc(-c3cccc(C(=O)O)c3)o2)C1=O	·	·	35	·	·
OCC[C@@H]1C[C@@H](O)[C@H](O)[C@@]2(OCCc3ccccc32)O1	·	·	–	·	·
Cc1nc2ccn(Cc3ccccc3)c(=O)c2cc1C(=O)N1CCN(c2ccc(F)cc2)CC1	·	·	69	·	·
C=CCN1C(=O)[C@]2(c3ccccc31)C1CCCC=C1C(C#N)=C(N)C2(C#N)C#N (some centres undefined)	–	–	–	–	–
CCCCn1c(-c2cccs2)nc2nc3ccccc3nc21	158	–	–	–	–
CCCc1nc2c(=O)n(C)c(=O)[nH]c2n1C	114	–	108	122	–
COCCn1c(N)c(C(=O)NCC2CCCO2)c2nc3ccccc3nc21 (centres undefined)	79	–	94	70	–
CCCCNC(=O)c1cc2c(=O)n3cccc(C)c3nc2n1C	–	·	·	–	·
O=c1cc(N2CCc3ccccc3C2)[nH]c(=O)n1Cc1ccc(F)cc1	–	–	80.1	–	–
CCNC(=O)NC(=O)COC(=O)c1ccccc1SCC(=O)NC(=O)NCC	–	–	–	–	109
Cn1c(C(=O)NCc2ccccn2)cc2c(=O)n3ccccc3nc21	97	–	–	–	–
CCOC(=O)c1cc2c(=O)n3ccccc3nc2n(Cc2ccco2)c1=NC(=O)c1ccccc1OCC	88	–	–	74	–
Cc1c(NC(=O)CN2C(=O)NC(CCc3ccccc3)C2=O)c(=O)n(-c2ccccc2)n1C (centres undefined)	–	–	34	–	–
Cc1sc2nc(-c3cccs3)oc(=O)c2c1C	·	·	32.2	·	·
FC(F)(F)c1nnc2c(Sc3ccccc3)nc3ccccc3n12	–	–	–	–	–
Cc1ccc2cc3c(NS(=O)(=O)c4cccc5nonc45)nn(CC(C)C)c3nc2c1	·	·	–	·	·
FC(F)(F)c1nnc2c(Sc3ccccn3)nc3ccccc3n12	51	–	–	–	–
O=C(O)c1ccc(N/N=C/c2ccc(-c3ccc(Br)cc3)o2)cc1	·	·	70.1	·	·
COCCCn1c(C(=O)NC2CCCCC2C)cc2c(=O)n3cccc(C)c3nc21 (centres undefined)	·	·	–	·	·
O=c1cc(N2CCc3ccccc3C2)[nH]c(=O)n1-c1ccc(Br)cc1	–	–	123.9	–	–
COC(=O)c1ccc2c(=O)n(CCCCCC(=O)NCc3ccc4c(c3)OCO4)c(=O)[nH]c2c1	–	–	35.2	–	–
O=C(C1=C(O)C(=O)N(CCN2CCOCC2)C1c1ccccn1)c1cccs1 (centres undefined)	–	–	26	–	–
COC(=O)/C(C#N)=C/c1c(Oc2cc(C)cc(C)c2)nc2ccccn2c1=O	–	–	–	–	–
SMILES	Runt-SMMHC FRET	TbHK1 inh	RanGTP-Imp inh	Runt-CBFb FRET	Hck Nef HTS
Cc1cc(NCCN2CCCCC2)n2c(nc3ccccc32)c1C#N	–	–	–	–	–
COC(=O)C1=CN(C2CCCCC2)C=C(C(=O)OC)C1c1ccc2c(c1)OCO2	74.9	–	–	–	–
O=C(O)c1cc2ccc3ccccc3c2oc1=O	96.9	–	?	–	–
CCOc1cc2nc3c4ccccc4n(C)c3nc2cc1OCC	–	–	38	–	–
CC(C)Cn1nc(NC(=O)C(C)(C)C)c2cc3ccccc3nc21	–	–	–	–	–
CN(C)c1ncc(S(=O)(=O)c2ccccc2)c(N)n1	–	–	–	–	–
Cc1c(O)ccc2c(CC(=O)N[C@@H](Cc3ccccc3)C(=O)O)cc(=O)oc12	·	·	68	·	·
O=C(Nc1nc(-c2ccccn2)cs1)c1cc2ccccc2o1	–	–	–	–	–
COc1ccc(N2CCN(C3CCCN(C(=O)CN4CCOC4=O)C3)CC2)cc1 (centres undefined)	·	·	–	·	·
CCCCCCNc1c([N+](=O)[O-])c(=O)sc2ccccc12	–	–	147.2	–	–
CCCCNc1cc(NC(C)=O)cc2cc(OC)c(OC)cc12	–	–	21	–	–
COC(=O)/C(C#N)=C/c1c(N2CCN(C)CC2)nc2ccccn2c1=O	·	·	107.4	·	·
